# Experimental data from PMC10233671 (ACS Omega, 2023).
# What was measured:
# Mtb H37Rv = conditions: reported value; cited from earlier work
# [1] = biological target: bovine mitochondrial cytochrome bc1 (complex III) (Bos taurus, UniProt P00157); experiment: Oxygen consumption assay with bovine heart sub-mitochondrial particles; assay type: biochemical
# [2] = cited from earlier work
# [3] = system: viable mycobacteria in the sputum; conditions: phase 2a multiple-dose trial; cited from earlier work
# mitochondrial complex I = mitochondrial complex I (Bos taurus, UniProt P03887+P17694+P42026); experiment: Bos taurus complex I activity assay; assay type: biochemical; conditions: 10 μM, SMPs
# How it was run: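 Complex I from bovine heart sub-mitochondrial particles, prepared at 4 °C from isolated mitochondria and cleared at 16,000g. In a 96-well plate, SMPs were mixed with 10 μM test compound or positive control (rotenone, antimycin A or KCN). The reaction was started by injecting 200 μM NADH. NADH oxidation was followed at 340 nm for 8 min.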
# Msmeg CIII2CIV2 = Msmeg CIII2CIV2 (Mycolicibacterium smegmatis, UniProt A0R052+I7GD61); experiment: Oxygen consumption assay with purified CIII2CIV2; assay type: biochemical, Mycobacterium smegmatis
# [4] = biological target: T1, mitochondrial CIII2 (cytochrome bc1) (Candida albicans, UniProt P0C8L0); experiment: C. albicans complex III activity assay; assay type: biochemical; conditions: 10 and 1 μM
# T1 sequence (P0C8L0 1-387): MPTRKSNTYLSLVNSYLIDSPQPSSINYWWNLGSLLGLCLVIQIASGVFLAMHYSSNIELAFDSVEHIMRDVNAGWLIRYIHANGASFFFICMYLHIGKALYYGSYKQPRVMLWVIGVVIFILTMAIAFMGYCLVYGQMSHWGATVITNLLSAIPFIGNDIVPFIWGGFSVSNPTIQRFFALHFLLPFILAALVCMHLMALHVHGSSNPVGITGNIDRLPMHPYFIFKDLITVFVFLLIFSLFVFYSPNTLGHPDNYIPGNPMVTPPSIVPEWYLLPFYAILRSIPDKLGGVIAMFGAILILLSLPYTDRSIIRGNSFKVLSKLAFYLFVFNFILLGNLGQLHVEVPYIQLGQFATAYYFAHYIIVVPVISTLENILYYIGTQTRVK
# Sequence of mitochondrial complex I (P03887 whole entry): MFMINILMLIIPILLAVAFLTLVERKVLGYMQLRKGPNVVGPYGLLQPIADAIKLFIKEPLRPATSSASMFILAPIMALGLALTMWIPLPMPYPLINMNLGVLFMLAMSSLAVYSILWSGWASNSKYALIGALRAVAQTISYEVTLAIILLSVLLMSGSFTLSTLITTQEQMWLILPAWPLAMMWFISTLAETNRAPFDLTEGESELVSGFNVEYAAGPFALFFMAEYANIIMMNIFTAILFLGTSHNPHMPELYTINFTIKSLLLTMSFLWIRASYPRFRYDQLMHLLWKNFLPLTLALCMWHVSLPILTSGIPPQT
# Sequence of mitochondrial complex I (P42026 38-216): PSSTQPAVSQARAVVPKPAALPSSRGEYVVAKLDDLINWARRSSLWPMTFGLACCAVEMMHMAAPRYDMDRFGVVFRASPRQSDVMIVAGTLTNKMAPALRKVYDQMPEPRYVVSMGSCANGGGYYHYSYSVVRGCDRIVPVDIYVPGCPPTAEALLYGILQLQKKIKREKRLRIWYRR
# Sequence of mitochondrial complex I (P17694 34-463): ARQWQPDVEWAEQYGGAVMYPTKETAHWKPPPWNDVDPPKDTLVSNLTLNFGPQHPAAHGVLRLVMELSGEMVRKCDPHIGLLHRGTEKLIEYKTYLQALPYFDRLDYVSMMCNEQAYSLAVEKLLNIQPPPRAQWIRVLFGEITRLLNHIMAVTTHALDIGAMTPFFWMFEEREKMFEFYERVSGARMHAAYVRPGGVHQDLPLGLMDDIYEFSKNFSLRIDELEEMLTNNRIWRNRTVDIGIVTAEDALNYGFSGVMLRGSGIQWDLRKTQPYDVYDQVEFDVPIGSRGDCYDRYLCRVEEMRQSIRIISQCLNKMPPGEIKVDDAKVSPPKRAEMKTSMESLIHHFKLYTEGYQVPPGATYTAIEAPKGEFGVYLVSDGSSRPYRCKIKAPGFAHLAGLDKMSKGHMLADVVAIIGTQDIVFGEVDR
smiles,measurement,setting,value
CCc1nc2ccc(Cl)cn2c1C(=O)NCc1ccc(N2CCC(c3ccc(OC(F)(F)F)cc3)CC2)cc1 [Compound Q203],MIC50,Mtb H37Rv,2.7 nM
same,activity against bovine mitochondrial cytochrome bc1,[1],did not show activity
same,inhibition in SMPs,[1]; 1 μM,no inhibition was detected
same,inhibition in SMPs,[1]; 10 μM,some inhibition
same,inhibition at 10 µM,[1]; read-out: inhibition of complex III in SMPs,80%
same,half-life,[2],13.38 ± 9.4704 days
same,early bactericidal activity,[3],dose-dependent reduction in the load of viable mycobacteria in the sputum
same,inhibition of / binding to mitochondrial complex I,mitochondrial complex I,do not inhibit
same,IC50,Msmeg CIII2CIV2,99 ± 32 nM
same,inhibition of purified C. albicans CIII2,[4],No inhibition was observed
